The text below walks through data of ChEMBL document CHEMBL3593207, “Imidazole clubbed 1,3,4-oxadiazole derivatives as potential antifungal agents” (2015).

Structures are written as SMILES. In brackets after ≈: the same amount, converted by molar mass.

Holding throughout (type): functional
The subject of test [1] is Candida tropicalis. Description: Antifungal activity against clinical isolates of Candida tropicalis 2356 after 48 hrs by disc diffusion assay. In short, it runs like this:
(§1)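 Cells grown in YPD were mixed at 10^3 cells/ml into molten agar (about 40 °C) and poured into plates. Test compound at 1/2×MIC, MIC and 2×MIC was spotted on filter discs on the set agar, with fluconazole and 1% DMSO as positive and vehicle controls. Plates were incubated 48 h at 37 °C, then inhibition zone diameters were recorded in mm.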
Background: Agar diffusion results depend on both activity and mobility in agar.

Test [2] concerns Candida albicans. Description: Inhibition of ergosterol biosynthesis in Candida albicans ATCC 10261 assessed as ergosterol content after 16 hrs by spectrophotometer analysis. Details: scale not given: the % may be the effect or the level left. A digest of the protocol:
(§2)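 Cells were pelleted, washed, weighed wet, and saponified in 3 mL 25% alcoholic KOH at 85 °C for 1 h. Sterols were extracted with 1 mL water plus 3 mL n-heptane. Ergosterol content is expressed relative to untreated control cells.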

In test [3] the test system is Candida albicans. Put plainly: Antifungal activity against Candida albicans ATCC 10261 after 48 hrs by disc diffusion assay. A digest of the protocol:
as §1

Test [4] deals with Candida tropicalis. Description: Antifungal activity against clinical isolates of Candida tropicalis 2029 by broth microdilution assay. In short, it runs like this:
(§3)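 CLSI M27-A3 broth microdilution. Compounds diluted to 1 mg/ml in 1% DMSO. Fluconazole (1 mg/ml) served as positive control, 1% DMSO as vehicle control, with media and culture controls. Triplicate at each concentration, repeated thrice. Inocula came from YPDA stocks subcultured in broth for 48 h at 37 °C.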
Background: In broth dilution the organism is exposed to a series of concentrations in liquid medium.

In test [5] the test system is Candida albicans. Put plainly: Inhibition of ergosterol biosynthesis in Candida albicans 2367 assessed as ergosterol content after 16 hrs by spectrophotometer analysis. Details: scale not given: the % may be the effect or the level left. A digest of the protocol: as §2
For test [6], the system named is Candida tropicalis. Put plainly: Antifungal activity against clinical isolates of Candida tropicalis 2356 by broth microdilution assay. In short, it runs like this:
as §3

The subject of test [7] is Candida albicans. Description: Antifungal activity against clinical isolates of Candida albicans 2367 after 48 hrs by disc diffusion assay. In short, it runs like this:
as §1

The subject of test [8] is Candida tropicalis. Put plainly: Inhibition of ergosterol biosynthesis in Candida tropicalis ATCC 750 assessed as ergosterol content after 16 hrs by spectrophotometer analysis. On the set-up: scale not given: the % may be the effect or the level left. A digest of the protocol:
as §2

For test [9], the system named is Candida tropicalis. Put plainly: Antifungal activity against clinical isolates of Candida tropicalis 2029 after 48 hrs by disc diffusion assay. In short, it runs like this: as §1
The test system of test [10] is Candida albicans. Description: Inhibition of ergosterol biosynthesis in Candida albicans 2323 assessed as ergosterol content after 16 hrs by spectrophotometer analysis. Details: scale not given: the % may be the effect or the level left. A digest of the protocol:
as §2

Test [11] deals with Candida tropicalis. Put plainly: Inhibition of ergosterol biosynthesis in Candida tropicalis 2029 assessed as ergosterol content after 16 hrs by spectrophotometer analysis. On the set-up: scale not given: the % may be the effect or the level left. In short, it runs like this:
as §2

Test [12] has as its system Candida tropicalis. Put plainly: Antifungal activity against Candida tropicalis ATCC 750 by broth microdilution assay. A digest of the protocol: as §3
The test system of test [13] is Candida albicans. Put plainly: Inhibition of ergosterol biosynthesis in Candida albicans 2779 assessed as ergosterol content after 16 hrs by spectrophotometer analysis. Details: scale not given: the % may be the effect or the level left. A digest of the protocol:
as §2

In test [14] the test system is Candida albicans. Description: Antifungal activity against clinical isolates of Candida albicans 2367 by broth microdilution assay. In short, it runs like this: as §3
The test system of test [15] is Candida tropicalis. Put plainly: Inhibition of ergosterol biosynthesis in Candida tropicalis 2356 assessed as ergosterol content after 16 hrs by spectrophotometer analysis. Details: scale not given: the % may be the effect or the level left. A digest of the protocol: as §2
The subject of test [16] is Candida albicans. Description: Antifungal activity against clinical isolates of Candida albicans 2323 by broth microdilution assay. In short, it runs like this: as §3
Test [17] deals with Candida albicans. Description: Antifungal activity against clinical isolates of Candida albicans 2323 after 48 hrs by disc diffusion assay. In short, it runs like this:
as §1

For test [18], the system named is Candida albicans. Put plainly: Antifungal activity against clinical isolates of Candida albicans 2779 after 48 hrs by disc diffusion assay. In short, it runs like this:
as §1

The subject of test [19] is Candida tropicalis. Put plainly: Antifungal activity against Candida tropicalis ATCC 750 after 48 hrs by disc diffusion assay. A digest of the protocol:
as §1

Test [20] relates to Candida albicans. Description: Antifungal activity against clinical isolates of Candida albicans 2779 by broth microdilution assay. A digest of the protocol:
as §3

Test [21] deals with Candida albicans. Description: Antifungal activity against Candida albicans ATCC 10261 by broth microdilution assay. A digest of the protocol:
as §3

Take `OC(Cn1cncn1)(Cn1cncn1)c1ccc(F)cc1F` [FLUCONAZOLE]: the “inhibition zone (IZ)” value in test [1] was 8 mm; in test [3], 11 mm; in test [7], 10 mm; in [9], 11 mm; in test [17], 9 mm; in test [18] it was 13 mm. Further, in [19], the “inhibition zone (IZ)” value is 16 mm. Besides, the Activity in test [2], in test [5], in test [8], in test [10], in [11] and in test [13] was 100% in each case. Moreover, in test [15], the Activity is 100%. The MIC (usually the lowest concentration found to suppress growth) in test [4] is 32 µg/mL (≈ 104 µM); in test [6] it was 62 µg/mL (≈ 202 µM); in test [12], 16 µg/mL (≈ 52.2 µM); in test [14], 16 µg/mL (≈ 52.2 µM); in [16], 32 µg/mL (≈ 104 µM); in [20], 32 µg/mL (≈ 104 µM). The same molecule returned a minimal inhibitory concentration (MIC) in [21] of 8 µg/mL (≈ 26.1 µM).
